# Source: PubChem BioAssay
# beta cell repl: inducers of beta-cell replication in MIN6 cells; MIN6 cells proliferation, ATPlite luminescence, 48 h; cells starved in 0.2% serum; 100% = growth in 10% serum; proliferation, % at 10 µM; 330,000 tested, 0.29% active;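 active = compounds whose signal lies at least 3.5 SD above the mean of all wells on their plate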;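 also: 0% = DMSO-treated cells in low-serum medium and 100% = 10% serum control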
# Rev-erbA mod: modulates human Rev-erb alpha binding to DNA; P20393; Rev-erbα–FITC-DNA binding, fluorescence polarization, 90 min; activity, % at 10 µM; 370,000 tested, 0.79% active;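 active = activity above about 14%, limit read from the data; passing the limit was not always enough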;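 also: 0% = DMSO wells with 35 nM protein and 100% = DMSO wells with 750 nM protein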
# Target sequence (P20393 whole entry, looked up): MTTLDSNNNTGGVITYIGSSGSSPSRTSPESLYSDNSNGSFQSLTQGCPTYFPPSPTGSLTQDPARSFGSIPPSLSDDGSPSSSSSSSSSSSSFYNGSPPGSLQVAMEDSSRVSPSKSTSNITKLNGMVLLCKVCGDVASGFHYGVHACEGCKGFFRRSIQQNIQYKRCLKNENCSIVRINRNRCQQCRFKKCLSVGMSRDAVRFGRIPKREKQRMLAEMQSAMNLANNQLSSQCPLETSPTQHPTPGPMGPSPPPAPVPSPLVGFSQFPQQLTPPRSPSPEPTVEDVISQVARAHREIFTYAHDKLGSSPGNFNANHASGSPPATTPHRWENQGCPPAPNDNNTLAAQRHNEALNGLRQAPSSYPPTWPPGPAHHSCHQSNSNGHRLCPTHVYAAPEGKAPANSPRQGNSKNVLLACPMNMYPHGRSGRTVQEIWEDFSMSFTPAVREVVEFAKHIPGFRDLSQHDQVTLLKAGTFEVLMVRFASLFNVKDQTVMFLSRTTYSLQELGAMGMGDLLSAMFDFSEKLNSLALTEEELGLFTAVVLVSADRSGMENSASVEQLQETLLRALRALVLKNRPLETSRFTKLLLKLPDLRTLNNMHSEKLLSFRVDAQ
# PG9 binder: binds the HIV-1 gp120 antibody PG9. TR-FRET gp120-PG9 antibody binding. inhibition, % at 6.7 µM. AID 624416. 360,000 tested, 0.43% active; in the data active = inhibition above about 8.5%
# H9c2 TAG inh: inhibitors of triacylglycerol accumulation; H9c2 cells, Nile Red lipid (TAG) fluorescence; cells loaded with 200 µM oleic acid; inhibition, % at 12.5 µM; 230,000 tested, 0.66% active;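 active = pattern-corrected inhibition of lipid staining of at least 50% with the nuclear-stain viability signal not falling by more than 50%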;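 also: 0% = DMSO wells and 100% = triacsin C control wells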
# T cruzi inh: T. cruzi replication inhibition | inhibition, % (test concentration not listed) | T. cruzi beta-gal in NIH3T3, luminescence, 90 h | 300,000 tested, 1.4% active;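 active = mean inhibition across valid replicates above about 55%, limit read from the data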;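 also: signal also drops with host cell toxicity which is not excluded here; 0% = plate median of DMSO wells and 100% = zero luminescence signal; higher percent means less beta-gal luminescence so fewer parasites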
#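 Assay system: NIH/3T3 host cells with β-galactosidase reporter T. cruzi; input: 5,000 host fibroblasts per well; compound: single 50 nL compound addition per well in DMSO; timing: ≥90 h infection period, 3 h prior cell attachment; measured by: GalScreen β-gal luminescence, detergent lysis, 60 min; evaluation: percent inhibition of parasite-derived β-gal signal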
# iPSC survival up: enhancers of human iPSC single-cell survival | hiPSC single-cell survival, ATPlite luminescence; 100% = ROCK inhibitor wells, 0% = DMSO | survival enhancement, % at 20 µM | 360,000 tested, 0.044% active; in the data active = survival enhancement above about 18%;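 also: cells exposed to compounds for 16 hours before the ATP read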
# PG9 binder conf: PG9 antibody binding, confirmed | inhibition, % at 6.7 µM | TR-FRET PG9 antibody binding, biochemical | shares compounds with PG9 binder | 1,500 tested, 90% active; in the data active = inhibition above about 9%
# PGV04 counter: PGV04 control antibody binding, counter-screen; shares compounds with PG9 binder; 1,500 tested, 95% active; TR-FRET PGV04 antibody-gp120 binding, biochemical; inhibition, % at 6.7 µM; in the data active = inhibition above about 9.5%
# * marks the source's active call; other numbers are inactive results; . = no result shown. Only some compounds are listed: those with a hit (about 2.9% of all), similar ones and a draw of the others.
SMILES,beta cell repl,Rev-erbA mod,PG9 binder,H9c2 TAG inh,T cruzi inh,iPSC survival up,PG9 binder conf,PGV04 counter
COc1ccc2nc(NC(=O)CSc3nc4cccnc4n3C)sc2c1,0,7,26*,-27,-15,-1,29*,42*
CN1C(=O)[C@@](O)(CC(=O)c2ccccc2)c2cc(Br)ccc21,.,8,-1,.,.,.,.,.
CC(=O)C(C(C)=O)c1c(Cl)c(O)c(O)c2c(C(=O)c3ccccc3)coc12,-7,2,12*,.,-11,0,18*,20*
O=C(CCc1nc2ccccc2c(=O)[nH]1)OCc1ccc(-c2ccccc2)cc1,-2,16,9.3*,.,18,-2,17*,24*
COc1ccccc1-c1c(C(F)(F)F)oc2cc(OCC(=O)Nc3ccccc3C(F)(F)F)ccc2c1=O,-1,2,12*,.,10,-2,20*,37*
O=C(O)CSc1c2c(nc3cc(C(=O)Nc4cccc(C(F)(F)F)c4)ccc13)CCC2,0,-3,16*,.,-4,-1,33*,54*
O=C(Nc1ccc(Cl)cc1Cl)c1ccc(-c2ccccc2)cc1,0,1,11*,.,-9,-1,33*,49*
COC(=O)c1cc(Br)c(=O)n(-c2cc(C)on2)c1,-1,6,9.8*,.,-2,6,21*,26*
C=CCOc1cccc(C2/C(=C(\O)c3ccc4c(c3)OCCO4)C(=O)C(=O)N2CCN2CCOCC2)c1 (stereo unspecified),4,-7,9.3*,.,-32,0,16*,21*
CN(Cc1ccccc1)S(=O)(=O)c1ccc(NC(=S)NC(=O)C2CCCC2)cc1,-6,0,0,.,46,-2,.,.
COc1cc2nc(N(CCCN(C)C)C(=O)c3ccc(S(=O)(=O)N(C)C4CCCCC4)cc3)sc2cc1OC,-6,-2,-3,18,50,-1,.,.
O=C1C=C(O)c2cccc3cccc1c23,-2,1,49*,.,-18,0,39*,58*
O=C(Nc1ccccc1)c1ccc(COc2ccccc2)cc1,-2,4,13*,.,-44,0,12*,16*
O=C(COC(=O)Cc1ccsc1)Nc1ccc(Cl)cn1,-4,-1,1,5,.,0,.,.
N/C(Cc1cccc2ccccc12)=N\OC(=O)c1ccc2c(c1)OCO2,-6,-6,1,.,54,-1,.,.
CCOc1cccc(NC(=O)CSc2nc(C)c3c(c2C#N)CCCC3)c1,-2,19,12*,12,1,3,16*,29*
CCN(CC1CCCN(CCc2cccc(F)c2)C1)C(=O)c1cc2ccccc2o1 (stereo unspecified),-6,-3,0,.,50,-1,.,.
COC(=O)c1cc2ccsc2n1CC(=O)Nc1cc(C)cc(C)c1,-2,16,33*,.,26,1,38*,48*
COc1ccc(-c2nc3c(C)cc(Br)cn3c2CC(C)(C)C)cc1OC,.,-3,22*,.,.,0,25*,40*
Cc1onc(-c2c(F)cccc2Cl)c1C(=O)Nc1nnc(-c2ccccc2)s1,-1,-1,9.6*,-2,5,0,15*,23*
CCc1nnc2sc(-c3cc(-c4ccccc4)nc4ccccc34)nn12,0,13,8.6*,.,2,-4,7,10*
Cc1onc(-c2ccccc2)c1C(=O)Nc1cccc2nsnc12,0,16,66*,.,-1,8,72*,81*
CC(Nc1nc(-c2ccccc2)nc2ccccc12)c1ccccc1 (stereo unspecified),-6,3,0,18,25,-1,.,.
Cc1ccc(NC(=O)Cn2cc(S(=O)(=O)c3ccc(F)cc3)c(=O)c3cc(F)ccc32)cc1,-3,10,24*,-23,17,0,38*,44*
Nc1ccc2c(c1)[nH]c(=O)c1ccccc12,.,7,4,2,.,2,.,.
SMILES,beta cell repl,Rev-erbA mod,PG9 binder,H9c2 TAG inh,T cruzi inh,iPSC survival up,PG9 binder conf,PGV04 counter
CC(C)(C)NC(=O)CN(Cc1cccs1)C(=O)C1COc2ccccc2O1 (stereo unspecified),0,2,1,.,20,-1,.,.
N=c1oc2ccccc2cc1-c1nc(-c2ccc(Cl)cc2)cs1,-3,1,10*,.,-10,1,8.8*,13*
Cc1nc2sccn2c(=O)c1S(=O)(=O)Nc1cccc(Cl)c1C,-5,2,9.8*,17,-13,0,16*,16*
CCOC(=O)c1c(NC(=O)Cn2cc([N+](=O)[O-])cn2)sc2c1CCC2,-2,3,2,.,9,3,.,.
Nc1nc2c(-c3ccc(Br)cc3)nnn2c2ccccc12,-4,5,11*,.,-4,-1,13*,30*
Cn1ccnc1/C(=N\NC(=O)c1ccccc1)c1cccc([N+](=O)[O-])c1,-5,3,-1,8,4,1,.,.
COc1cc(OC)cc(C(=O)Nc2ccc(S(=O)(=O)Nc3ncccn3)cc2)c1,0,1,0,1,-11,0,.,.
C[C@@H]1CCC[C@]2(O[C@H](CCO)C[C@H](O)[C@H]2O)O1,2,-4,13*,1,-24,4,-3,-2
CC1CCN(C(=O)Cn2c(=O)n(Cc3ccc4c(c3)OCO4)c(=O)c3ccccc32)CC1,-1,3,0,2,8,2,.,.
CN1CCN(C(=O)c2cc3c(c(-c4cccc(-c5cccnc5)c4)n2)[C@H](CCO)N(C(=O)CC2CC2)C3)CC1,.,10,1,.,.,0,.,.
CCC(CO)NCc1ccc(OCC(=O)Nc2cccc(C(F)(F)F)c2)c(OC)c1 (stereo unspecified),-3,-2,2,.,-8,-2,.,.
Cc1ccc(C2/C(=C(\O)c3ccc4c(c3)OCCO4)C(=O)C(=O)N2CC2CCCO2)cc1 (stereo unspecified),5,8,9.7*,.,.,0,20*,22*
Cc1cc(C)n2nc3ccccc3c2n1,2,-4,-2,.,-10,1,.,.
